Data as given in ChEMBL document CHEMBL4311932, “Novel zafirlukast derivatives exhibit selective antibacterial activity against Porphyromonas gingivalis” (Medchemcomm, 2019).
Calls of active or inactive are those of the source. The calls are words filed in the database; no cut-off is given here.

How the values were obtained:
Porphyromonas gingivalis [1] = experiment: Antibacterial activity against Porphyromonas gingivalis 381 assessed as bacterial growth inhibition at 10 uM measured after 2 hrs in anaerobic condition by WST1 assay relative to control; format: functional; conditions: Porphyromonas gingivalis, 381, 2 h; read-out: GI
In short: (§1)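 P. gingivalis 381 was grown anaerobically in BHI with 5 µg/mL hemin and 1 µg/mL menadione to log phase (3-4 h). Cultures at 10^6/well in 90 µL broth were exposed for 2 h, then given WST-1 for another 2 h. A450 was read with a 600 nm reference. % growth inhibition was taken against medium-only control, using DMSO vehicle and tetracycline 1 µg/mL as comparators.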

Porphyromonas gingivalis [2] = experiment: Antibacterial activity against Porphyromonas gingivalis 381 assessed as bacterial growth inhibition at 100 uM measured after 2 hrs in anaerobic condition by WST1 assay relative to control; format: functional; conditions: Porphyromonas gingivalis, 381, 2 h; read-out: GI; in short: as §1
Porphyromonas gingivalis [3] = experiment: Bactericidal activity against Porphyromonas gingivalis 381 at 25 to 50 uM treated for 24 hrs and measured after 7 days incubation in anaerobic condition […]; format: functional, organism-based
In short: (§2)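 Viable-count assay on P. gingivalis 381 (10^6/well) grown anaerobically. Cultures were exposed for 24 h to agents dissolved in DMSO. 50 µL of 1:400 dilutions were spread on blood agar, and CFU/mL was counted after 7 days anaerobic incubation. Controls were medium or DMSO (negative) and tetracycline 2.25 µM (positive).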

Porphyromonas gingivalis [4] = experiment: Antibacterial activity against Porphyromonas gingivalis 381 assessed as bacterial growth inhibition at 25 to 50 uM measured after 2 hrs in anaerobic condition by WST1 assay; format: functional, organism-based
Porphyromonas gingivalis [5] = experiment: Antibacterial activity against Porphyromonas gingivalis 381 assessed as bacterial growth inhibition at 2.25 uM measured after 2 hrs in anaerobic condition by WST1 assay; format: functional, organism-based
Actinomyces naeslundii = experiment: Antibacterial activity against Actinomyces naeslundii ATCC 49340 assessed as bacterial growth inhibition at 1 to 100 uM after 2 hrs in anaerobic condition by WST1 assay; format: functional, organism-based
In short: (§3)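 Log-phase cultures (3-4 h in BHI broth after overnight growth) were plated at 10^6 bacteria/well in 90 µL and treated for 2 h. WST-1 was then added for a further 2 h incubation, aerobic for S. sanguinis and anaerobic for the others, at 37 °C. A450 was read against a 600 nm reference. % inhibition = 100 × [OD(medium control) − OD(treated)]/OD(control). Compounds were dissolved in DMSO.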

Porphyromonas gingivalis [6] = experiment: Antibacterial activity against Porphyromonas gingivalis 381 assessed as bacterial growth inhibition at 1 uM measured after 2 hrs in anaerobic condition by WST1 assay relative to control; format: functional; conditions: Porphyromonas gingivalis, 381, 2 h; read-out: GI; in short: as §1
Veillonella parvula = experiment: Antibacterial activity against Veillonella parvula ATCC 10790 assessed as bacterial growth inhibition at 1 to 100 uM after 2 hrs in anaerobic condition by WST1 assay; format: functional, organism-based; in short: as §3
Fusobacterium nucleatum = experiment: Antibacterial activity against Fusobacterium nucleatum ATCC 25586 assessed as bacterial growth inhibition at 1 to 100 uM after 2 hrs in anaerobic condition by WST1 assay relative to control; format: functional; in short: as §3
[7] = Cytotoxicity against hTERT-immortalized human OKF6 cells assessed as reduction in cell viability after 24 hrs by tryphan blue staining based assay; conditions: OKF6, 24 h
In short: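 OKF6/hTERT cells at 10^5/well in Ker-SFM were exposed for 24 h to 0, 1, 2.5, 5, 10, 15, 20, 25, 50 and 100 µM in DMSO. Viability was counted by trypan blue exclusion on an automated counter, in triplicate. IC50 was derived from a fitted concentration-response curve.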

Porphyromonas gingivalis [8] = experiment: Bactericidal activity against Porphyromonas gingivalis 381 at 100 uM treated for 24 hrs and measured after 7 days incubation in anaerobic condition […]; format: functional, organism-based; in short: as §2
[9] = Cytotoxicity against hTERT-immortalized human OKF6 cells assessed as cell death at 1 to 10 uM after 24 hrs by tryphan blue staining based assay
In short: (§4)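 OKF6/hTERT keratinocytes were grown in Ker-SFM with 25 µg/mL bovine pituitary extract and 0.2 ng/mL EGF at 37 °C, 5% CO2. Cells were seeded overnight at 10^5/well and exposed for 24 h to 1 or 10 µM in DMSO. Cells were then trypsinized, washed, mixed 1:1 with trypan blue and counted automatically for % live/dead. Two independent experiments were run in duplicate.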

[10] = tested on: Aggregatibacter actinomycetemcomitans; experiment: Antibacterial activity against Aggregatibacter actinomycetemcomitans JP2 assessed as bacterial growth inhibition at 1 to 100 uM after 2 hrs in anaerobic condition by WST1 assay; format: functional, organism-based; in short: as §3
[11] = Induction of apoptosis in hTERT-immortalized human OKF6 cells assessed as viable cells at 1 to 10 uM after 24 hrs by AnnexinV-FITC/propidium iodide staining based flow cytometry analysis relative to control; conditions: read-out: Activity
In short: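 After 24 h treatment of OKF6/hTERT cells, adherent cells (trypsinized) were pooled with cells recovered from supernatants and washed in PBS. They were stained with FITC-Annexin V plus propidium iodide for 15 min at room temperature. At least 10,000 events were acquired per sample (excitation 488 nm, emission 530 nm), with viable, apoptotic and necrotic fractions reported against DMSO.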

[12] = Cytotoxicity against hTERT-immortalized human OKF6 cells assessed as cell viability at 1 uM after 24 hrs by tryphan blue staining based assay relative to control; conditions: read-out: Activity; in short: as §4
Streptococcus sanguinis = experiment: Antibacterial activity against Streptococcus sanguinis ATCC 10556 assessed as bacterial growth inhibition at 1 to 100 uM after 2 hrs in aerobic condition by WST1 assay relative to control; format: functional; in short: as §3
Porphyromonas gingivalis [13] = experiment: Bactericidal activity against Porphyromonas gingivalis 381 at 1 uM treated for 24 hrs and measured after 7 days incubation in anaerobic condition by WST1 assay relative to control; format: functional; conditions: in the assay text read “by CFU counting” for “by WST1 assay”, read-out: GI; in short: as §2
Porphyromonas gingivalis [14] = experiment: Bactericidal activity against Porphyromonas gingivalis 381 at 10 uM treated for 24 hrs and measured after 7 days incubation in anaerobic condition by CFU counting relative to control; conditions: read-out: GI

In the case of `COc1ccc(Cc2cn(C)c3ccccc23)cc1C(=O)NS(=O)(=O)c1ccccc1`, the inhibition of growth at 10 µM (Porphyromonas gingivalis [1]) is reported as 90 to 100% and the inhibition of growth at 100 µM (Porphyromonas gingivalis [2]) is reported as 100%.

For `COc1cc(C(=O)NS(=O)(=O)c2ccccc2C)ccc1Cc1cn(C)c2ccc(NC(=O)OC3CCCC3)cc12`, the Activity (Porphyromonas gingivalis [3]) was “Active” and the “growth inhibition (GI)” value (Porphyromonas gingivalis [4]) was “Active”.

For `CN(C)[C@@H]1C(O)=C(C(N)=O)C(=O)[C@@]2(O)C(O)=C3C(=O)c4c(O)cccc4[C@@](C)(O)[C@H]3C[C@@H]12`, the “growth inhibition (GI)” value (Porphyromonas gingivalis [5]) was “Active”.

Work on `O=C(NS(=O)(=O)c1ccccc1)c1ccc(Cc2c[nH]c3ccccc23)cc1` yielded an inhibition of growth at 10 µM (Porphyromonas gingivalis [1]) of 40% and an inhibition of growth at 100 µM (Porphyromonas gingivalis [2]) of 100%.

In the case of `COc1ccc(Cc2cn(C)c3ccc([N+](=O)[O-])cc23)cc1C(=O)NS(=O)(=O)c1ccccc1C`, the inhibition of growth at 10 µM (Porphyromonas gingivalis [1]) is reported as 90 to 100%, the inhibition (Actinomyces naeslundii) is reported as “inactive” and the inhibition of growth at 1 µM (Porphyromonas gingivalis [6]) is reported as 15 to 40%. For the same compound, the inhibition (Veillonella parvula) was “inactive”, the “inhibition (INH)” value (Fusobacterium nucleatum) was 20% and the IC50 [7] was 230 µM. The Activity (Porphyromonas gingivalis [8]) was “Active”, the Activity [9] was “Toxic” and the inhibition [10] was “inactive”. For the same compound, the viability at 24 h, up to 10 µM [11] was 50 to 70%, the viability at 24 h, 1 µM [12] was 70 to 90% and the “inhibition (INH)” value (Streptococcus sanguinis) was 20%. For the same compound, the inhibition of growth at 100 µM (Porphyromonas gingivalis [2]) was 100%.

`COc1ccc(Cc2c[nH]c3ccccc23)cc1C(=O)NS(=O)(=O)c1ccccc1` showed an inhibition of growth at 10 µM (Porphyromonas gingivalis [1]) of 40% and an inhibition of growth at 100 µM (Porphyromonas gingivalis [2]) of 100%.

With `COc1ccc(Cc2cn(C)c3ccc([N+](=O)[O-])cc23)cc1C(=O)NS(=O)(=O)c1ccccc1` the inhibition of growth at 10 µM (Porphyromonas gingivalis [1]) was 90 to 100%, the “growth inhibition (GI)” value (Actinomyces naeslundii) was “inactive” and the inhibition of growth at 1 µM (Porphyromonas gingivalis [6]) was 15 to 40%. For the same compound, the inhibition of growth at 1 µM (Porphyromonas gingivalis [13]) was 60%, the inhibition (Veillonella parvula) was “inactive” and the inhibition of growth at 10 µM (Porphyromonas gingivalis [14]) was 100%. For the same compound, the “inhibition (INH)” value (Fusobacterium nucleatum) was 20%, the IC50 [7] was 54 µM and the Activity (Porphyromonas gingivalis [8]) was “Active”. For the same compound, the Activity [9] was “Non-Toxic”, the inhibition [10] was “inactive” and the viability at 24 h, up to 10 µM [11] was 50 to 70%. The viability at 24 h, 1 µM [12] was 70 to 90%, the “inhibition (INH)” value (Streptococcus sanguinis) was 20% and the inhibition of growth at 100 µM (Porphyromonas gingivalis [2]) was 100%.

Compound `COc1cc(C(=O)NS(=O)(=O)c2ccccc2C)ccc1Cc1cn(C)c2ccccc12` has an inhibition of growth at 100 µM (Porphyromonas gingivalis [2]) of 60%.

For `Cc1ccccc1S(=O)(=O)NC(=O)c1ccc(Cc2c[nH]c3ccccc23)cc1`, the inhibition of growth at 10 µM (Porphyromonas gingivalis [1]) was 90% and the inhibition of growth at 100 µM (Porphyromonas gingivalis [2]) was 100%.

`Cn1cc(Cc2ccc(C(=O)NS(=O)(=O)c3ccccc3)cc2)c2ccccc21` gave an inhibition of growth at 10 µM (Porphyromonas gingivalis [1]) of 90 to 100% and an inhibition of growth at 100 µM (Porphyromonas gingivalis [2]) of 100%.

For `COc1ccc(Cc2c[nH]c3ccccc23)cc1C(=O)NS(=O)(=O)c1ccccc1C`, the inhibition of growth at 10 µM (Porphyromonas gingivalis [1]) was 80% and the inhibition of growth at 100 µM (Porphyromonas gingivalis [2]) was 100%.

Compound `COc1cc(C(=O)NS(=O)(=O)c2ccccc2)ccc1Cc1cn(C)c2ccccc12` has an inhibition of growth at 100 µM (Porphyromonas gingivalis [2]) of 60%.

With `COc1ccc(Cc2cn(C)c3ccccc23)cc1C(=O)NS(=O)(=O)c1ccccc1C` the inhibition of growth at 10 µM (Porphyromonas gingivalis [1]) was 90 to 100%, the “growth inhibition (GI)” value (Actinomyces naeslundii) was “inactive” and the inhibition of growth at 1 µM (Porphyromonas gingivalis [6]) was 15 to 40%. For the same compound, the inhibition (Veillonella parvula) was “inactive”, the “inhibition (INH)” value (Fusobacterium nucleatum) was 20% and the IC50 [7] was 16 µM. For the same compound, the Activity [9] was “Toxic”, the inhibition [10] was “inactive” and the viability at 24 h, up to 10 µM [11] was 50 to 70%. For the same compound, the viability at 24 h, 1 µM [12] was 70 to 90%, the “inhibition (INH)” value (Streptococcus sanguinis) was 20% and the inhibition of growth at 100 µM (Porphyromonas gingivalis [2]) was 100%.
